Laboratory results taken from ChEMBL document CHEMBL1806356, “Synthesis, characterization and antimicrobial studies of some new pyrazole incorporated imidazole derivatives” (Eur J Med Chem, 2011).

Columns and labels:
Salmonella typhimurium [1] = assay: Antibacterial activity against Salmonella Typhimurium assessed as zone of inhibition at 1000 ug/ml after 24 hrs by agar diffusion method; format: functional, Salmonella enterica subsp. enterica serovar Typhimurium; conditions: Salmonella enterica, read-out: IZ
In short: (§1)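 Well diffusion on Mueller-Hinton agar seeded with 24 h old bacterial cultures. Test compounds were dissolved in DMSO at 1 and 0.5 mg/mL and added to labeled wells. Plates were incubated 24 h at 37 °C. The inhibition zone around each well was measured in mm. Triplicate experiments, standard deviation calculated.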

Nannizzia gypsea [2] = assay: Antifungal activity against Microsporum gypseum at 500 ug/ml after 72 hrs by agar diffusion method; format: functional; conditions: read-out: DIZ
In short: (§2)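 Fungal spores were suspended in normal saline (one loopful in 3 mL) and lawned on agar plates. Wells were punched with a sterile cork borer and loaded with test compound in DMSO at the different concentrations. A DMSO solvent control was included. Petri dishes were prepared in triplicate and held at 25 °C for 72 h.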

Escherichia coli [3] = assay: Antibacterial activity against Escherichia coli ATCC 25922 assessed as zone of inhibition at 500 ug/ml after 24 hrs by agar diffusion method; format: functional; conditions: ATCC 25922, 24 h, read-out: IZ; in short: as §1
Candida albicans [4] = assay: Antifungal activity against Candida albicans at 1000 ug/ml after 72 hrs by agar diffusion method by agar diffusion method; format: functional; conditions: read-out: DIZ; in short: as §2
Clostridium perfringens [5] = assay: Antibacterial activity against Clostridium perfringens assessed as zone of inhibition at 1000 ug/ml after 24 hrs by agar diffusion method; format: functional; conditions: read-out: IZ
In short: (§3)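 Well diffusion on Mueller-Hinton agar seeded with 24 h old cultures. Compounds dissolved in DMSO at 1 and 0.5 mg/mL and added to wells punched with a sterile cork borer, with a DMSO-only control. Plates incubated 24 h at 37 °C. Read-out was the inhibition zone in mm, run in triplicate, standard deviation calculated.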

Trichophyton rubrum [6] = assay: Antifungal activity against Trichophyton rubrum at 1000 ug/ml after 72 hrs by agar diffusion method; format: functional; conditions: read-out: DIZ; in short: as §2
Bacillus subtilis [7] = assay: Antibacterial activity against Bacillus subtilis assessed as zone of inhibition at 500 ug/ml after 24 hrs by agar diffusion method; format: functional; conditions: read-out: IZ; in short: as §1
Pseudomonas aeruginosa [8] = assay: Antibacterial activity against Pseudomonas aeruginosa ATCC 27853 assessed as zone of inhibition at 500 ug/ml after 24 hrs by agar diffusion method; format: functional; conditions: ATCC 27853, 24 h, read-out: IZ; in short: as §1
Clostridium perfringens [9] = assay: Antibacterial activity against Clostridium perfringens assessed as zone of inhibition at 500 ug/ml after 24 hrs by agar diffusion method; format: functional; conditions: read-out: IZ; in short: as §3
Mus musculus [10] = assay: Toxicity in Swiss albino mouse assessed as mortality at 1000 to 3000 mg/kg, po administered as single dose measured at 4th to 24th hrs; format: organism-based; set-up: dose 1000-3000 mg/kg, route oral; conditions: in vivo
In short: (§4)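 Single oral dose of 1000 to 3000 mg/kg, given as a fine suspension in double distilled water with Tween 80. Animals housed under a light/dark cycle. Toxic symptoms and behavioural changes were observed continuously at 4, 8, 12 and 24 h, and onset was recorded. Deaths were also recorded.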

Salmonella typhimurium [11] = assay: Antibacterial activity against Salmonella Typhimurium assessed as zone of inhibition at 500 ug/ml after 24 hrs by agar diffusion method; format: functional, Salmonella enterica subsp. enterica serovar Typhimurium; conditions: Salmonella enterica, read-out: IZ; in short: as §1
Candida albicans [12] = assay: Antifungal activity against Candida albicans at 500 ug/ml after 72 hrs by agar diffusion method; format: functional; conditions: read-out: DIZ; in short: as §2
Escherichia coli [13] = assay: Antibacterial activity against Escherichia coli ATCC 25922 assessed as zone of inhibition at 1000 ug/ml after 24 hrs by agar diffusion method; format: functional; conditions: ATCC 25922, 24 h, read-out: IZ; in short: as §1
Staphylococcus aureus [14] = assay: Antibacterial activity against Staphylococcus aureus assessed as zone of inhibition at 500 ug/ml after 24 hrs by agar diffusion method; format: functional; conditions: read-out: IZ; in short: as §1
Aspergillus flavus [15] = assay: Antifungal activity against Aspergillus flavus at 1000 ug/ml after 72 hrs by agar diffusion method; format: functional; conditions: read-out: DIZ; in short: as §2
Aspergillus niger [16] = assay: Antifungal activity against Aspergillus niger at 500 ug/ml after 72 hrs by agar diffusion method; format: functional; conditions: read-out: DIZ; in short: as §2
Aspergillus niger [17] = assay: Antifungal activity against Aspergillus niger at 1000 ug/ml after 72 hrs by agar diffusion method; format: functional; conditions: read-out: DIZ; in short: as §2
Bacillus subtilis [18] = assay: Antibacterial activity against Bacillus subtilis assessed as zone of inhibition at 1000 ug/ml after 24 hrs by agar diffusion method; format: functional; conditions: read-out: IZ; in short: as §1
Mus musculus [19] = assay: Toxicity in Swiss albino mouse assessed as behavioral changes at 1000 to 3000 mg/kg, po administered as single dose measured at 4th to 24th hrs; format: organism-based; set-up: dose 1000-3000 mg/kg, route oral; conditions: in vivo; in short: as §4
Nannizzia gypsea [20] = assay: Antifungal activity against Microsporum gypseum at 1000 ug/ml after 72 hrs by agar diffusion method; format: functional; conditions: read-out: DIZ; in short: as §2
Pseudomonas aeruginosa [21] = assay: Antibacterial activity against Pseudomonas aeruginosa ATCC 27853 assessed as zone of inhibition at 1000 ug/ml after 24 hrs by agar diffusion method; format: functional; conditions: ATCC 27853, 24 h, read-out: IZ; in short: as §1
Aspergillus flavus [22] = assay: Antifungal activity against Aspergillus flavus at 500 ug/ml after 72 hrs by agar diffusion method; format: functional; conditions: read-out: DIZ; in short: as §2
Staphylococcus aureus [23] = assay: Antibacterial activity against Staphylococcus aureus assessed as zone of inhibition at 1000 ug/ml after 24 hrs by agar diffusion method; format: functional; conditions: read-out: IZ; in short: as §1
Trichophyton rubrum [24] = assay: Antifungal activity against Trichophyton rubrum at 500 ug/ml after 72 hrs by agar diffusion method; format: functional; conditions: read-out: DIZ; in short: as §2

Row | Structure (SMILES) | zone of inhibition at 1000 µg/mL (Salmonella typhimurium [1]) [mm] | zone of inhibition at 500 µg/mL (Nannizzia gypsea [2]) [mm] | zone of inhibition at 500 µg/mL (Escherichia coli [3]) [mm] | zone of inhibition at 1000 µg/mL (Candida albicans [4]) [mm] | zone of inhibition at 1000 µg/mL (Clostridium perfringens [5]) [mm] | zone of inhibition at 1000 µg/mL (Trichophyton rubrum [6]) [mm] | zone of inhibition at 500 µg/mL (Bacillus subtilis [7]) [mm] | zone of inhibition at 500 µg/mL (Pseudomonas aeruginosa [8]) [mm] | zone of inhibition at 500 µg/mL (Clostridium perfringens [9]) [mm] | zone of inhibition at 500 µg/mL (Salmonella typhimurium [11]) [mm] | zone of inhibition at 500 µg/mL (Candida albicans [12]) [mm] | zone of inhibition at 1000 µg/mL (Escherichia coli [13]) [mm] | zone of inhibition at 500 µg/mL (Staphylococcus aureus [14]) [mm] | zone of inhibition at 1000 µg/mL (Aspergillus flavus [15]) [mm] | zone of inhibition at 500 µg/mL (Aspergillus niger [16]) [mm] | zone of inhibition at 1000 µg/mL (Aspergillus niger [17]) [mm] | zone of inhibition at 1000 µg/mL (Bacillus subtilis [18]) [mm] | zone of inhibition at 1000 µg/mL (Nannizzia gypsea [20]) [mm] | zone of inhibition at 1000 µg/mL (Pseudomonas aeruginosa [21]) [mm] | zone of inhibition at 500 µg/mL (Aspergillus flavus [22]) [mm] | other results
1 | COC(=O)/C=C1/C(=O)NC(=S)N1/N=C/c1c[nH]nc1-c1ccc(SC)cc1 | 12 | 4 | 9 | 5 | 16 | 16 | 9 | 15 | 15 | 11 | 4 | 12 | 5 | 7 | 9 | 10 | 10 | 5 | 16 | 6 | Activity (Mus musculus [10]): Non-toxic; Activity (Mus musculus [19]): Non-toxic; zone of inhibition at 1000 µg/mL (Staphylococcus aureus [23]): 6 mm; zone of inhibition at 500 µg/mL (Trichophyton rubrum [24]): 15 mm
2 | CSc1ccc(-c2n[nH]cc2-c2nc(-c3ccc(Br)cc3)c(-c3ccc(Br)cc3)[nH]2)cc1 | 4 | 3 | 2 | 12 | 4 | 8 | 4 | 2 | 3 | 3 | 11 | 3 | 2 | 13 | 5 | 6 | 5 | 4 | 3 | 12 | zone of inhibition at 1000 µg/mL (Staphylococcus aureus [23]): 3 mm; zone of inhibition at 500 µg/mL (Trichophyton rubrum [24]): 7 mm
3 | Brc1ccc(-c2nc(-c3c[nH]nc3-c3ccc(-c4ccccc4)cc3)[nH]c2-c2ccc(Br)cc2)cc1 | 3 | 1 | 2 | 3 | 2 | 4 | 3 | 1 | 1 | 2 | 2 | 3 | 1 | 4 | 2 | 3 | 4 | 2 | 2 | 3 | zone of inhibition at 1000 µg/mL (Staphylococcus aureus [23]): 2 mm; zone of inhibition at 500 µg/mL (Trichophyton rubrum [24]): 3 mm
4 | COC(=O)/C=C1/C(=O)NC(=S)N1/N=C/c1c[nH]nc1-c1ccc(Cl)cc1Cl | 4 | 6 | 7 | 7 | 7 | 10 | 7 | 6 | 6 | 3 | 6 | 8 | 5 | 12 | 5 | 6 | 8 | 7 | 7 | 11 | zone of inhibition at 1000 µg/mL (Staphylococcus aureus [23]): 6 mm; zone of inhibition at 500 µg/mL (Trichophyton rubrum [24]): 9 mm
5 | CSc1ccc(-c2n[nH]cc2-c2nc(-c3ccccc3)c(-c3ccccc3)[nH]2)cc1 | 4 | 5 | 6 | 10 | 4 | 12 | 4 | 4 | 3 | 3 | 9 | 7 | 3 | 5 | 9 | 10 | 5 | 6 | 5 | 4 | zone of inhibition at 1000 µg/mL (Staphylococcus aureus [23]): 4 mm; zone of inhibition at 500 µg/mL (Trichophyton rubrum [24]): 11 mm
6 | c1ccc(-c2ccc(-c3n[nH]cc3-c3nc(-c4ccccc4)c(-c4ccccc4)[nH]3)cc2)cc1 | 4 | 4 | 2 | 9 | 2 | 9 | 2 | 3 | 1 | 3 | 8 | 3 | 1 | 9 | 9 | 10 | 3 | 5 | 4 | 7 | zone of inhibition at 1000 µg/mL (Staphylococcus aureus [23]): 2 mm; zone of inhibition at 500 µg/mL (Trichophyton rubrum [24]): 8 mm
7 | COC(=O)/C=C1/C(=O)NC(=S)N1/N=C/c1c[nH]nc1-c1ccc(C)cc1 | 6 | 3 | 4 | 4 | 6 | 10 | 8 | 3 | 5 | 5 | 3 | 5 | 3 | 6 | 9 | 10 | 9 | 4 | 4 | 5 | zone of inhibition at 1000 µg/mL (Staphylococcus aureus [23]): 4 mm; zone of inhibition at 500 µg/mL (Trichophyton rubrum [24]): 9 mm
